Reference: ChEMBL document CHEMBL1139139, “Discovery of novel 2,3-diarylfuro[2,3-b]pyridin-4-amines as potent and selective inhibitors of Lck: synthesis, SAR, and pharmacokinetic properties” (Bioorg Med Chem Lett, 2007)

Assays:
[1] = Clearance in Sprague-Dawley rat at 1 mg/kg, iv; assay type: ADME, organism-based; set-up: dose 1 mg/kg, route intravenous; conditions: in vivo
[2] = (§1) Half life in Sprague-Dawley rat at 1 mg/kg, iv; assay type: ADME, organism-based; set-up: dose 1 mg/kg, route intravenous; conditions: Sprague-Dawley, in vivo
[3] = biological target: Vascular endothelial growth factor receptor 2 (Homo sapiens, UniProt P35968); test: Inhibition of KDR
Sequence of Vascular endothelial growth factor receptor 2 (P35968 whole entry): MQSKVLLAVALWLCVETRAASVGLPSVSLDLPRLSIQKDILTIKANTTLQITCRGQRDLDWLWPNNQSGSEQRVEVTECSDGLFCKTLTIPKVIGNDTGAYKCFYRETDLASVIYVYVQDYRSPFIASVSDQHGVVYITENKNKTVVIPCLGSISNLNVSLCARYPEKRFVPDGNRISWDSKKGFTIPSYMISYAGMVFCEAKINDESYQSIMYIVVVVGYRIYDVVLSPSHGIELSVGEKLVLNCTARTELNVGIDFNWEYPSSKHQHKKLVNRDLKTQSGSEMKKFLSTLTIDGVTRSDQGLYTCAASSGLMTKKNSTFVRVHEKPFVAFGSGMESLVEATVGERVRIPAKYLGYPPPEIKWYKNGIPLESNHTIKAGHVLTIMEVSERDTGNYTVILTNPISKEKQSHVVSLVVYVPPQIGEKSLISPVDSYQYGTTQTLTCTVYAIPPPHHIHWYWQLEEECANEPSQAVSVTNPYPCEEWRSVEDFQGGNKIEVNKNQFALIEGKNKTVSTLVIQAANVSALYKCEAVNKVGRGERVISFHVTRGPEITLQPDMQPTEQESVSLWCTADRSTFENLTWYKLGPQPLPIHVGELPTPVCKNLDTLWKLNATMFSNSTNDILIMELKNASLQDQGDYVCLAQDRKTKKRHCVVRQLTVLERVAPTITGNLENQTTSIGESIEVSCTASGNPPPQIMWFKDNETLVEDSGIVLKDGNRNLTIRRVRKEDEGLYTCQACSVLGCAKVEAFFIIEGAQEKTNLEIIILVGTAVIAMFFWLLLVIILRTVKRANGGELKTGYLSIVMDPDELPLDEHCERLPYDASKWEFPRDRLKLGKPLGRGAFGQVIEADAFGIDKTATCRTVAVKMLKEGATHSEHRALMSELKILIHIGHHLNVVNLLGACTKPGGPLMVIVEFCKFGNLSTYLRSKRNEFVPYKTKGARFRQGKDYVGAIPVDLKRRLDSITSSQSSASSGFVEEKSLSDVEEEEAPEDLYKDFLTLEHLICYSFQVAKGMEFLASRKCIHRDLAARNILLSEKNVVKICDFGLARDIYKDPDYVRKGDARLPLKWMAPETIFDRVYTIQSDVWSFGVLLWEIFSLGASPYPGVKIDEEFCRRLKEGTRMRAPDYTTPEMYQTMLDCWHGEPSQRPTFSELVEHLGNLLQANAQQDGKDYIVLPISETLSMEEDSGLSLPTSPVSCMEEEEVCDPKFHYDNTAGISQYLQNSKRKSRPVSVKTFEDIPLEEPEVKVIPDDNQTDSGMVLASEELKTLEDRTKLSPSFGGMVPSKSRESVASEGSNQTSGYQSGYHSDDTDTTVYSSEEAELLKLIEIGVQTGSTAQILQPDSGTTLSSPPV

Activated CDC42 kinase 1 = Activated CDC42 kinase 1 (Homo sapiens, UniProt Q07912); test: Inhibition of Ack1
Sequence of Activated CDC42 kinase 1 (Q07912 whole entry): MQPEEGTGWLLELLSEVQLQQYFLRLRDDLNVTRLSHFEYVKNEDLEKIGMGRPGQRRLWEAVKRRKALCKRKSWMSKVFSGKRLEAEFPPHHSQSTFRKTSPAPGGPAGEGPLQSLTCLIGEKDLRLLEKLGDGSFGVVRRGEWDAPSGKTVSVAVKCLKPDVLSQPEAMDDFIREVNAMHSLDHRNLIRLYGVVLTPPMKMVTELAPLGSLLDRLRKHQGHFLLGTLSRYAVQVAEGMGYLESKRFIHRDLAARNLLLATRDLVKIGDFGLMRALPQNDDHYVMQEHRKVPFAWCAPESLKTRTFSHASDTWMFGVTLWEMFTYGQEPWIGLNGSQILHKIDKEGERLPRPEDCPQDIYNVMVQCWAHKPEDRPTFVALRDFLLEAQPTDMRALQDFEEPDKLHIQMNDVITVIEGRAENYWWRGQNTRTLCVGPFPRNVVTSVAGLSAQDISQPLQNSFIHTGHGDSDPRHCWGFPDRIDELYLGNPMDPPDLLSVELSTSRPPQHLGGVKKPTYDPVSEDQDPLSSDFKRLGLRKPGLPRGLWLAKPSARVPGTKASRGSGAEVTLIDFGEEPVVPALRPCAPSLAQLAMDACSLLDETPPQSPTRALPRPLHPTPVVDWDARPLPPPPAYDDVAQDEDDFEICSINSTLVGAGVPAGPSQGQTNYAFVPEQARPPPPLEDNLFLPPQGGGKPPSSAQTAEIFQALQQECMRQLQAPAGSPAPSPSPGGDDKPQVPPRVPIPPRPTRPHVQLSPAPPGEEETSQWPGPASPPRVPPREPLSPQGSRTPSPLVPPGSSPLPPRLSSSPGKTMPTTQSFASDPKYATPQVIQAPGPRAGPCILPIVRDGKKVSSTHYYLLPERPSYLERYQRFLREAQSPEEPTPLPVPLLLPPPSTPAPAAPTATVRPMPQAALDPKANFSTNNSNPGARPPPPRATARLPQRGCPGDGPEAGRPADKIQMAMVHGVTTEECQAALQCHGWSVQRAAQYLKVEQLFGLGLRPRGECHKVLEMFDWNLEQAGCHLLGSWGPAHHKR

[4] = biological target: T1, Tyrosine-protein kinase JAK3 (Homo sapiens, UniProt P52333); test: Inhibition of JAK3
T1 sequence (P52333 whole entry): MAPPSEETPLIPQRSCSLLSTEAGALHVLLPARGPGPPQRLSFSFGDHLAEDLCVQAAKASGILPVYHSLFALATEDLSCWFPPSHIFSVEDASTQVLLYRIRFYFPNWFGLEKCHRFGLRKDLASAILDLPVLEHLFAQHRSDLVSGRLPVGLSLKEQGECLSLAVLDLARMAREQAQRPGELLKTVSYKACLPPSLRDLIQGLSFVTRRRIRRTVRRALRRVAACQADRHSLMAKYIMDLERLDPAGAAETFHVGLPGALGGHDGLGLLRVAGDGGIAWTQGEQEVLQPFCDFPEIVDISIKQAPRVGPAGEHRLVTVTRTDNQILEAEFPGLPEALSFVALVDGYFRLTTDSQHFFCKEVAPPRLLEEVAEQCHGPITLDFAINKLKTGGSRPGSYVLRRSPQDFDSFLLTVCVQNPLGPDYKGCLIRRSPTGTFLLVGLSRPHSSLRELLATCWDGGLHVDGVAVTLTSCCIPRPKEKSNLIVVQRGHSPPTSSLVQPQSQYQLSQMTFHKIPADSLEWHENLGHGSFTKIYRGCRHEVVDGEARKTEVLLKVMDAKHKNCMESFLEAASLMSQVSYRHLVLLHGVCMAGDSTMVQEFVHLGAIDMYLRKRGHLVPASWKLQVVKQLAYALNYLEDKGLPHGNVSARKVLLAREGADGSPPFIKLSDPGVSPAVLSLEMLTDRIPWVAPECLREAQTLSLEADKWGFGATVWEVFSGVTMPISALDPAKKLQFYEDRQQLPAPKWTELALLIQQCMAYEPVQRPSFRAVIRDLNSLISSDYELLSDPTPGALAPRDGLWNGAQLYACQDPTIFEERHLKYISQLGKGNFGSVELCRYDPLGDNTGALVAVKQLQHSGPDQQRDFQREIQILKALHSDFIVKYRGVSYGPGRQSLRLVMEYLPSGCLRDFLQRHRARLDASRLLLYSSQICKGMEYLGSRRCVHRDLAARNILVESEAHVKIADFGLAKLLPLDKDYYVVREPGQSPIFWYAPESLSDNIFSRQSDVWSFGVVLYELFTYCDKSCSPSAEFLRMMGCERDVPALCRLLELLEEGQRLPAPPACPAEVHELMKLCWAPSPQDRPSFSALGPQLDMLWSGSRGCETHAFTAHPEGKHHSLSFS

[5] = Volume of distribution at steady state Sprague-Dawley rat at 1 mg/kg, iv; assay type: ADME, organism-based; set-up: dose 1 mg/kg, route intravenous; conditions: in vivo, read-out: Vdss
T-cell [6] = test: Inhibition of T cell activation in human mixed lymphocyte reaction; assay type: functional, cell-based
T-cell [7] = test: Inhibition of anti-CD3/CD28-induced IL2 secretion in human T cells; assay type: functional, cell-based
Method in brief: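 Human T cells stimulated with anti-CD3/CD28, with IL-2 secretion as read-out. IC50 determined.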

[8] = biological target: Tyrosine-protein kinase Lck (Homo sapiens, UniProt P06239); test: Inhibition of Lck by HTRF assay
Sequence of Tyrosine-protein kinase Lck (P06239 whole entry): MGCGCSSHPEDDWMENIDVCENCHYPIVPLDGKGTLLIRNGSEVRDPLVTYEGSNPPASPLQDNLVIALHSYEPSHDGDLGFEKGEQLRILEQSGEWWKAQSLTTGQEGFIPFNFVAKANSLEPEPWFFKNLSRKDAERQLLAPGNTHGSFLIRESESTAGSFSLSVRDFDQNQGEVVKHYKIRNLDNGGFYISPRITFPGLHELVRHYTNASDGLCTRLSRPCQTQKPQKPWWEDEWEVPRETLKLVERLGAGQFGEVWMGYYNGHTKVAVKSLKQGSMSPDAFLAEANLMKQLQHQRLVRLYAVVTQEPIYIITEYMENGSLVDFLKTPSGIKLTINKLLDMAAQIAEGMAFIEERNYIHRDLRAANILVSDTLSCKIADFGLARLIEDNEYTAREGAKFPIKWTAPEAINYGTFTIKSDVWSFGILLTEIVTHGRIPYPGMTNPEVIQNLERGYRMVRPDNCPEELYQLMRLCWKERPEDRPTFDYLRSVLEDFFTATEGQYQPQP

Rattus norvegicus = test: as §1; assay type: ADME, organism-based; set-up: dose 1 mg/kg, route intravenous; conditions: in vivo

`c1ccc(-c2c(-c3ccc(OCCN4CCOCC4)cc3)oc3nccc(NCCN4CCNCC4)c23)cc1` gave a clearance [1] of 128 mL/min/kg, a half-life [2] of 5.3 h and an IC50 [3] of 57 nM. The IC50 (Activated CDC42 kinase 1) was 150 nM, the IC50 [4] was 32 nM and the Vd [5] was 4.7 L/kg. For the same compound, the IC50 (T-cell [6]) was 14 nM and the IC50 (T-cell [7]) was 130 nM.
With `c1ccc(-c2c(-c3ccc(OCCn4ccnc4)cc3)oc3nccc(NCCN4CCNCC4)c23)cc1` the clearance [1] was 192 mL/min/kg, the half-life [2] was 0.8 h and the IC50 [3] was 160 nM. The IC50 (Activated CDC42 kinase 1) was 84 nM, the IC50 [4] was 25 nM and the Vd [5] was 7.2 L/kg. It also gave an IC50 (T-cell [6]) of 57 nM and an IC50 (T-cell [7]) of 470 nM.
`c1ccc(-c2oc3ncnc(NCCN4CCNCC4)c3c2-c2ccccc2)cc1` showed an IC50 [3] of 2600 nM and an IC50 (T-cell [7]) of 710 nM.
In the case of `c1ccc(-c2oc3nccc(NCCN4CCNCC4)c3c2-c2ccccc2)cc1`, the clearance [1] is reported as 20 mL/min/kg, the half-life [2] is reported as 1.5 h and the IC50 [3] is reported as 360 nM. For the same compound, the IC50 (Activated CDC42 kinase 1) was 420 nM, the IC50 [4] was 140 nM and the Vd [5] was 2.3 L/kg. The IC50 (T-cell [6]) was 620 nM and the IC50 (T-cell [7]) was 1200 nM.
In the case of `c1ccc(-c2c(-c3ccc(OCCN4CCCCC4)cc3)oc3nccc(NCCc4cccnc4)c23)cc1`, the IC50 [3] is reported as 370 nM, the IC50 (Activated CDC42 kinase 1) is reported as 20 nM and the IC50 [4] is reported as 37 nM.
With `c1ccc(-c2c(-c3ccc(OCCN4CCCCC4)cc3)oc3nccc(NCCc4ccncc4)c23)cc1` the IC50 [3] was 4700 nM, the IC50 (Activated CDC42 kinase 1) was 180 nM and the IC50 [4] was 80 nM. The IC50 [8] was 1600 nM.
With `CC(C)N(CCOc1ccc(-c2oc3nccc(NCCN4CCNCC4)c3c2-c2ccccc2)cc1)C(C)C` the t1/2 (Rattus norvegicus) was 3.1 h, the IC50 [3] was 67 nM and the IC50 (Activated CDC42 kinase 1) was 180 nM. For the same compound, the IC50 [4] was 44 nM, the IC50 (T-cell [6]) was 18 nM and the IC50 (T-cell [7]) was 250 nM. It also gave an IC50 [8] of 19 nM.
Compound `c1ccc(-c2c(-c3ccc(OCCN4CCCCC4)cc3)oc3nccc(NCCN4CCNCC4)c23)cc1` has a clearance [1] of 188 mL/min/kg, a half-life [2] of 4.7 h and an IC50 [3] of 100 nM. It also gave an IC50 (Activated CDC42 kinase 1) of 120 nM, an IC50 [4] of 71 nM and a Vd [5] of 60 L/kg. For the same compound, the IC50 (T-cell [6]) was 61 nM, the IC50 (T-cell [7]) was 510 nM and the IC50 [8] was 29 nM.
With `c1ccc(-c2c(-c3ccc(OCCN4CCCC4)cc3)oc3nccc(NCCN4CCNCC4)c23)cc1` the IC50 [3] was 210 nM, the IC50 (Activated CDC42 kinase 1) was 170 nM and the IC50 [4] was 110 nM. It also gave an IC50 (T-cell [6]) of 170 nM and an IC50 (T-cell [7]) of 650 nM.
`c1ccc(-c2oc3nccc(NC[C@@H]4CCCO4)c3c2-c2ccccc2)cc1` gave an IC50 [3] of 4200 nM, an IC50 (Activated CDC42 kinase 1) of 110 nM and an IC50 [4] of 26 nM. The IC50 (T-cell [6]) was 4000 nM, the IC50 (T-cell [7]) was 5200 nM and the IC50 [8] was 2100 nM.
For `c1ccc(-c2c(-c3ccc(OCCN4CCCCC4)cc3)oc3nccc(NCCCn4ccnc4)c23)cc1`, the IC50 [3] was 1700 nM, the IC50 (Activated CDC42 kinase 1) was 930 nM and the IC50 [4] was 1400 nM.
